# ARFGAP1 inh: inhibitors of rat ARFGAP1. Q62848. Arfgap1-stimulated ARF1 GTP hydrolysis, GDP FP detection. inhibition, % at 16.5 µM. 360,000 tested, 0.26% active. AID 651572;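 active means inhibition above a per-plate limit, mean inhibition of low control wells plus 3 SD, cut at about 25% in these data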
# Target sequence (Q62848 1-136 limits assumed): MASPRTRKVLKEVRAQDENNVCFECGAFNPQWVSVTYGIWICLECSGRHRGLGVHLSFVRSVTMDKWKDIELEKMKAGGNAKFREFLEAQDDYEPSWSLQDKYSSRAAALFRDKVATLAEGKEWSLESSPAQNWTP
#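 Material: truncated rat Arfgap1 GAP domain; Incubation: compound-enzyme preincubation 20 min, reaction 120 min, detection 60 min, 25 °C; Read-out: percent inhibition of Arfgap1-stimulated GTP hydrolysis; Technique: FP, GDP Alexa 633 tracer displaced from anti-GDP antibody, 620/688 nm; Controls: No-Arfgap1 wells (100%) versus DMSO full-reaction wells (0%); Replication: single well per compound.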
# ASAP1 GAP inh: inhibitors of human ASAP1 ArfGAP activity; Q9ULH1; 360,000 tested, 0.19% active; inhibition, % at 16.5 µM; ASAP1-stimulated ARF1 GTP hydrolysis, GDP FP detection; in the data active means inhibition above about 25%
# Target sequence (Q9ULH1 325-724 limits assumed): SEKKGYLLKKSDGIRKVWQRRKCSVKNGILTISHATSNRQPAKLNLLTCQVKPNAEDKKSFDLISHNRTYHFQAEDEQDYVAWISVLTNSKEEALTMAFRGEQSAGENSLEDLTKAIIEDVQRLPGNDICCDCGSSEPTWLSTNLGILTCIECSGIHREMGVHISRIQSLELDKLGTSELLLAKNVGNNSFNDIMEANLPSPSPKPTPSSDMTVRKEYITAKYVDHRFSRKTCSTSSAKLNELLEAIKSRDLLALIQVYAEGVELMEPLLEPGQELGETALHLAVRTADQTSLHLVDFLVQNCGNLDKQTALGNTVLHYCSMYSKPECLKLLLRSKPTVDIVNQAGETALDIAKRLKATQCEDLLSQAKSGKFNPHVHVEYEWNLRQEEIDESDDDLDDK
# bovine MsrA act: activates bovine MsrA enzyme; purified bovine MsrA, absorbance read-out; activation, % at 10.6 µM; 360,000 tested, 0.3% active; AID 602163; in the data active means activation above about 7.5%
# MsrA inh: inhibitors of bovine MsrA. purified bovine MsrA, absorbance read-out. inhibition, % at 15.5 µM. 360,000 tested, 0.75% active. AID 651718
# MsrA inh confirm: confirmation of bovine MsrA inhibitors. shares compounds with MsrA inh. purified bovine MsrA, absorbance read-out. inhibition, % at 15.5 µM. 2,300 tested, 41% active. AID 651822;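 further: coupled to thioredoxin reductase with NADPH and selenocystamine and DMSO as substrate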
# A number is an active result; n = inactive; x = no result shown. Shown are actives, neighbours in structure and some others; about 1.4% of the full set was active somewhere. Unless noted, no stated cut-off is given here; in the data, active means inhibition above about 4.5%; inactive means the rest.
SMILES,ARFGAP1 inh,ASAP1 GAP inh,bovine MsrA act,MsrA inh,MsrA inh confirm
CCOc1cc(C(=O)NCCN2C(=O)S/C(=C\c3cccnc3)C2=O)cc(OCC)c1OCC,n,n,n,n,x
COc1cc(/C=N/NC(=O)c2nnn(-c3nonc3N)c2-c2cccs2)ccc1O,n,n,n,n,x
Cc1cc(SCC(=O)NCCCN2CCCC2=O)nc2ccccc12,n,n,n,n,x
C/C(=N\N=C1\NC(=O)CC(C(=O)O)S1)c1cccs1 (configuration not stated),n,n,n,5.0,n
Cc1cc(/N=C/C=C2\N(C)c3ccccc3C2(C)C)n(CCC#N)n1,n,n,n,5.4,n
CCOc1ccccc1NC(=S)NC(=O)C1CC1,n,n,n,7.4,7.2
COc1ccc(/C=C/C(=O)C2(O)CCCCC2)cc1OC,n,n,n,5.3,n
CC1(C)Cc2c(sc(NC(=S)NC(=O)c3ccccc3)c2C(=O)O)CO1,n,n,n,n,x
Cc1ccc(N(C)S(=O)(=O)c2cccc(C(=O)Oc3ccc4c(C)cc(=O)oc4c3)c2)cc1,n,n,n,4.8,n
CCN(CC)c1ccc(/C=N/NC(=O)Cc2nnc(NC(=O)Nc3ccccc3)s2)cc1,n,n,n,5.5,n
O=C(CN(C(=O)CCC(=O)Nc1nccs1)c1cccc(F)c1)NCCc1ccccc1,n,n,n,n,x
Nc1ccc2nc(-c3cc(Cl)c(N)c(Cl)c3)[nH]c2c1,n,n,n,4.8,5.6
O=S(=O)(O)c1ccc(N2N=C(c3ccccc3)CC2c2ccccc2)cc1 (configuration not stated),n,n,n,5.8,n
CCCN1CCN(C(=O)c2ccc(S(=O)(=O)N(C)c3ccccc3OC)cc2)CC1,n,n,n,n,x
Cc1cc(NC(=O)c2c(-c3c(Cl)cccc3Cl)noc2C)n(C)n1,n,n,n,n,x
CCOc1ccccc1Nc1cc2n(c(=O)n1)CCc1cc(OC)c(OC)cc1-2,n,n,n,6.9,n
O=C(c1ccco1)N1CCN(C(=O)c2cn(-c3ccccc3)nc2-c2ccc(F)cc2)CC1,n,n,n,n,x
COc1cc(/C=N/N=C/c2cc(OC)c(O)c(OC)c2)cc(OC)c1O,n,n,n,6.0,5.8
Cc1cc(N2CCN(S(C)(=O)=O)C[C@@H]2C)ccc1N1CCN(Cc2ccccc2)[C@@H](C)C1,n,n,x,n,x
O=[N+]([O-])c1cnc(Nc2ccc(Cl)cn2)c([N+](=O)[O-])c1,n,n,n,6.1,8.0
CNC(=O)c1ccc(Nc2nc(-c3ccccc3)nc3ccccc23)cc1,n,n,n,n,x
COc1ccc(CSC2=C(C#N)C(=O)NC3(CCCCC3)S2)cc1,n,n,n,n,x
COc1ccc(OC)c(NC(=O)Nc2nnc([C@@H]3O[C@H](CO)[C@@H](O)[C@H]3O)s2)c1,n,n,n,n,x
Cc1ccc(CNC(=O)Cn2c(=O)n(CC(=O)N3CCCCC3)c(=O)c3sccc32)cc1,n,n,n,n,x
Cc1cc(=O)oc2cc(OC(=O)c3ccccc3)ccc12,n,n,n,n,x
SMILES,ARFGAP1 inh,ASAP1 GAP inh,bovine MsrA act,MsrA inh,MsrA inh confirm
CCOC(=O)c1cc(C)nc(N2CCCCC2)c1C#N,n,n,n,n,x
Cc1cc(C)n(C(=O)c2cc3sccc3[nH]2)n1,n,n,n,4.7,n
Cc1ccc(C(=O)NN=Cc2ccc3c(c2)OCO3)cc1,n,n,n,n,x
O=C(Nc1nnc(/C=C/c2ccccc2)s1)c1ccco1,n,n,n,5.8,n
COc1ccc(C(=O)/C=C/c2ccsc2)cc1CSCC(=O)O,n,n,n,4.7,n
CCc1cccc(NC(=O)C2CCCN2S(=O)(=O)c2ccc3c(c2)CC(C)N3C(C)=O)c1 (configuration not stated),n,n,n,n,x
CC1(C)S/C(=N/N=C/c2ccco2)NC1=O,n,n,n,5.9,5.5
COc1cccc(C=C2SC(=S)N(Cc3ccco3)C2=O)c1OC,n,n,x,n,x
Fc1ccccc1/C=N/n1c(C2CCCCC2)n[nH]c1=S,n,n,n,n,x
O=c1c2ccccc2nc(/C=C/c2ccc3c(c2)OCO3)n1CCCO,x,x,n,x,x
CCOC(=O)N/N=C/c1ccc(N2CCOCC2)s1,n,n,n,5.3,5.7
Cc1oc2c(c1C(=O)N1CCC(C)CC1)C(=O)c1ccccc1C2=O,n,n,x,13,6.0
CC(C)c1ccc(S(=O)(=O)/N=C2\C=C(NS(=O)(=O)c3ccccc3)C(=O)c3ccccc32)cc1,n,n,n,n,x
Cc1ccc(/C=N/NC(=O)c2cccc([N+](=O)[O-])c2)o1,n,n,n,5.2,4.9
CCOC(=O)c1cc2c(ccc3ccccc32)oc1=O,n,n,n,20,13
O=C(CCl)N1N=C(c2ccco2)CC1c1ccco1 (configuration not stated),n,n,n,n,x
CC(C)C[C@H]1CN(CCCC[C@H]2CNC(=O)C(=O)N2CCc2ccc(O)cc2)C(=O)C(=O)N1CCC1CCCCC1,n,n,n,n,x
COc1ccc(CNC(=O)O[C@H]2C[C@@H]3C(=O)N(c4ccccc4)C(=O)[C@@H]3[C@@H]3CN(S(=O)(=O)c4ccc(C)cc4)C[C@]23O)cc1OC,n,n,n,n,x
O=C1OCCN1C(=O)[C@H]1[C@H](c2ccc([N+](=O)[O-])cc2)C(c2ccc(F)cc2)=NN1c1ccccc1,n,n,n,n,x
Cn1c(=NC(=O)c2ccco2)sc2ccccc21,n,n,n,7.5,5.6
CC1(C)OC(=O)C(=NNc2ccccc2C(=O)O)C(=O)O1,n,n,n,4.9,n
O=C1OC(c2ccccc2)(N(Nc2ccccc2)c2ccccc2)c2ccccc21 (configuration not stated),n,n,n,n,x
Cc1ccc(/C=N/n2c(C3CCCCC3)n[nH]c2=S)cc1,n,n,n,7.8,n
C/C(=N\Nc1ccc(S(N)(=O)=O)cc1[N+](=O)[O-])c1ccc2c(c1)OCO2,n,n,n,21,15
Nc1ccc(-c2nc3c(Cl)c(N)ccc3[nH]2)cc1,n,n,n,5.3,n
SMILES,ARFGAP1 inh,ASAP1 GAP inh,bovine MsrA act,MsrA inh,MsrA inh confirm
COc1ccc(C(=O)N/N=C/c2ccc(N3CCOCC3)s2)cc1OC,n,n,n,n,x
O=C(N/N=C/c1ccc2c(c1)OCO2)c1ccc(NS(=O)(=O)c2cccs2)cc1,n,n,n,5.7,7.5
O=C(O)c1ccc2c(=O)n3c(nc2c1)/C(=C/c1ccc(F)cc1)CC3,n,n,n,5.5,n
CN1C[C@@H]2[C@@H]3C(=O)N(C)C(=O)[C@@H]3[C@](C)(C1=O)N2C(=O)c1ccc(C(F)(F)F)cc1,n,n,n,n,x
CC1(C)OC(=O)C(=NNc2ccc(C(=O)O)cc2)C(=O)O1,n,n,n,4.8,n
O=C(N/N=C/c1ccc(N2CCOCC2)cc1)c1ccncc1,n,n,n,5.0,5.0
Cc1ccc(NC(=O)c2ncn(CCCN3CCN(Cc4cccc5ccccc45)CC3)n2)cc1C,n,n,n,n,x
C=CCNc1nc(NCCOc2ccccc2Cl)c2sc(-c3ccccc3)cc2n1,n,n,n,n,x
COC(=O)CC/C(C)=N\Nc1ccc([N+](=O)[O-])cc1[N+](=O)[O-],n,n,n,6.3,9.5
C=CCSc1nc2sc3c(c2c(=O)n1-c1ccccc1)CCN(C)C3,n,n,n,4.9,n
COc1ccc(OC)c(/C=N/N=C(\N)c2nonc2N)c1,n,n,n,n,x
FC(F)(F)C(F)(F)c1nc2nc(Cl)c(Cl)nc2[nH]1,n,n,n,n,x
